Test results reported in PMC12246158 (Scientific Reports, 2025).

Tests used:
L. major promastigotes = experiment: Parasite counting method; format: cell-based; details: microscopic counting, 24, 48 and 72 h at 24 °C
Outline: (§1)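 Promastigotes (L. major MRHO/IR/75/ER; L. tropica MRHO/IR/02/Mash10), grown in RPMI 1640 with 20% heat-inactivated FBS and pen-strep, were seeded at 1 × 10^6/mL in log phase. They were exposed to 3.12–1000 µM test compound (DMSO stock diluted in PBS) for 24, 48 and 72 h at 24 °C. Fixed parasites were counted daily in a Neubauer chamber at 400x. Triplicate; AmB 0.93 µM reference; repeated-measures ANOVA.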

L. tropica promastigotes = experiment: Parasite counting method; format: cell-based; details: microscopic counting, 24, 48 and 72 h at 24 °C
Outline: as §1

[1] = system: L. major intracellular amastigotes; experiment: Anti-intracellular amastigote activity in J774A.1 macrophages; format: cell-based, L. major (MRHO/IR/75/ER); details: Leishmania species not given
Outline: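 SI = CC50/IC50. For amastigotes, J774A.1 cells (10^5/well) were seeded on coverslips for 24 h at 37 °C, 5% CO2, then infected with stationary-phase metacyclic promastigotes (10:1) for 24 h. Test compound 1.32–1000 µM was added for 72 h, then cells were methanol-fixed and Giemsa-stained; amastigotes per 100 macrophages were counted. […] Triplicates.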

| SMILES | effect on promastigote count (in words) (L. major promastigotes) | effect on promastigote count (in words) (L. tropica promastigotes) | reduction of the number of amastigotes toward the untreated negative control [1] |
| --- | --- | --- | --- |
| CNC(=S)NN=Cc1ccc(OC)c(OC)c1 [Compound 5a, 2-(3,4-Dimethoxybenzylidene)-N-methylhydrazine-1-carbothioamide] | significant reduction in promastigote count | significant reduction in promastigote count | – |
| CNC(=S)NN=Cc1ccc(O)c(OC)c1 [Compound 5b, 2-(4-Hydroxy-3-methoxybenzylidene)-N-methylhydrazine-1-carbothioamide] | significant reduction in promastigote count | significant reduction in promastigote count | – |
| CNC(=S)NN=Cc1ccc(C)cc1 [Compound 5c, N-Methyl-2-(4-methylbenzylidene)hydrazine-1-carbothioamide] | mild | mild | – |
| CNC(=S)NN=Cc1ccc(Br)cc1 [Compound 5e, 2-(4-Bromobenzylidene)-N-methylhydrazine-1-carbothioamide] | significant reduction in promastigote count | significant reduction in promastigote count | – |
| CNC(=S)NN=Cc1ccc([N+](=O)[O-])cc1 [Compound 5f, 2-(4-Nitrobenzylidene)-N-methylhydrazine-1-carbothioamide] | significant reduction in promastigote count | significant reduction in promastigote count | – |
| CNC(=S)NN=Cc1ccc(OC)cc1 [Compound 5g, N-Methyl-2-(4-methoxybenzylidene)hydrazine-1-carbothioamide] | significant reduction in promastigote count | significant reduction in promastigote count | – |
| O=[N+]([O-])NC(=S)NN=Cc1ccc(Br)cc1 [Compound 5j, 2-(4-Bromobenzylidene)-N-nitrohydrazine-1-carbothioamide] | mild effect | mild effect | – |
| S=C(NN=Cc1ccc(Br)cc1)Nc1cccnc1 [Compound 5n, 2-(4-Bromobenzylidene)-N-(pyridin-3-yl)hydrazine-1-carbothioamide] | limited activity | limited activity | 20–25% |
| COc1ccc(C=NNC(=S)Nc2cccnc2)cc1OC [Compound 5o, 2-(3,4-Dimethoxybenzylidene)-N-(pyridin-3-yl)hydrazine-1-carbothioamide] | limited activity | limited activity | 20–25% |
